Several values for one entry are separate records, joined by “and”; a condition that tells them apart may be missing. Equal entries are not always repeated.
Assays:
[1] = Octanol/water partition coefficient; type: physicochemical; conditions: room temperature
How it was run: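 Lipophilicity taken as Po/w = Ao/Aw. Test compound concentrations in the octanol and water phases measured from electronic absorption spectra.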

[2] = tested on: HaCaT cells; assay: MTT assay, HaCaT normal cells; type: cell-based, human; conditions: read-out: IC50 HaCaT, 72 h treatment, normal cell line
How it was run: (§1)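 Cells grown in DMEM with 10% FBS, penicillin and streptomycin, seeded at 5 × 10^3 per well for 24 h. Test compound added at 0, 1.56, 3.125, 6.25, 12.5, 25, 50 or 100 μM for 72 h. MTT (5 mg/mL stock) added for 4 h; medium replaced by DMSO; absorbance read at 490 nm for IC50.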

[3] = tested on: MDA-MB-231 cells; assay: MTT assay, MDA-MB-231; type: cell-based, human; conditions: read-out: IC50 MDA-MB-231, 72 h treatment
How it was run: as §1

[4] = tested on: HepG2 cells; assay: MTT assay, HepG2; type: cell-based, human; conditions: read-out: IC50 HepG2, 72 h treatment
How it was run: as §1

[5] = tested on: MCF-7 cells; assay: MTT assay, MCF-7; type: cell-based, human; conditions: read-out: IC50 MCF-7, 72 h treatment
How it was run: as §1

[6] = tested on: A549 cells; assay: MTT assay, A549; type: cell-based, human; conditions: read-out: IC50 A549, 72 h treatment
How it was run: as §1

[7] = tested on: transgenic Tg(fli1a:EGFP) zebrafish embryos; assay: Angiogenic effect in vivo, transgenic zebrafish embryos; conditions: 5.0 μM, compared with PTK787
[8] = tested on: MDA-MB-231 cells in zebrafish xenografts; assay: Zebrafish xenograft breast cancer model; type: in vivo; conditions: 5 μM, 72 h
How it was run: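 DiI-labelled MDA-MB-231 cells (10^7 cells/mL; 50–500 cells) microinjected into the perivitelline space near the SIVs of Tg(fli1:EGFP) zebrafish embryos at 48 hpf. Xenografted fish kept 10 per well in 2 mL aquaculture water with 0 or 5 μM test compound for 72 h. Fluorescence imaging every 24 h; n = 10/group.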

[9] = tested on: HUVECs; assay: Tube formation assay; type: cell-based; conditions: 5 and 10 μM, 6 h, VEGF 200 ng/mL
How it was run: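 Matrigel thawed at 4 °C for 24 h, coated into prechilled wells and set at 37 °C for at least 60 min. HUVECs (3 × 10^4) plated in DMEM with VEGF (200 ng/mL) plus test compound (0, 5, 10 μM) for 6 h at 37 °C. Tube networks imaged and analysed.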

[10] = tested on: MDA-MB-231 cells; assay: Immunofluorescence of paxillin and F-actin; type: cell-based, human; conditions: 5 and 10 μM, 24 h
How it was run: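 MDA-MB-231 cells on cover glass, exposed to test compound (0, 5, 10 μM) for 24 h, then fixed in 4% formaldehyde 25 min and blocked in 5% BSA 30 min. Stained with rabbit monoclonal anti-paxillin (1:100, 60 min), Alexa Fluor 488 anti-rabbit (1:200, 30 min), rhodamine phalloidin for F-actin (1:100, 30 min) and DAPI (0.5 μg/mL, 8 min). PBS washes between steps; confocal imaging.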

[11] = tested on: MDA-MB-231 cells; assay: FITC-conjugated gelatin invasion assay; type: cell-based, human; conditions: 5 μM, 24 h
How it was run: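 MDA-MB-231 cells (2 × 10^5 per well) treated with 0 or 5 μM test compound, plated on FITC-gelatin-coated coverslips, and incubated 24 h at 37 °C. Gelatin degradation (dark holes) imaged by laser confocal microscopy; invasive percentage derived. Means ± SEM; one-way ANOVA versus control.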

[12] = tested on: MDA-MB-231 cells; assay: Wound-healing assay; type: cell-based, human; conditions: 72 h
How it was run: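 MDA-MB-231 cells (1 × 10^5/well) grown to >85% confluence, then scratched with a pipette tip. Treated with test compound (0, 2, 4 μM). The same field imaged every 24 h. Migration rate taken as scratch filling, averaged over 10 fields; N = 8. Means ± SEM; one-way ANOVA.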

[13] = tested on: MDA-MB-231 cells; assay: TUNEL assay; type: cell-based, human; conditions: 20 μM
How it was run: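 MDA-MB-231 cells given test compound (0, 10, 20 μM). Fixed in 4% p-formaldehyde in PBS 30 min; permeabilised with 0.3% Triton X-100 in PBS (25 °C, 8 min). TUNEL reaction mixture applied 1 h, then DAPI (0.5 μg/mL, 37 °C, 8 min) in the dark. Read by fluorescence microscopy.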

[14] = tested on: MDA-MB-231 cells; assay: Comet assay; type: cell-based, human; conditions: 5 and 10 μM

Row | Compound | logPo/w [1] | IC50 [2] | IC50 [3] | IC50 [4] | IC50 [5] | IC50 [6] | ISV formation inhibition [7] | metastasis of MDA-MB-231 cells into blood vessels [8] | number of MDA-MB-231 cells in zebrafish (proliferation) ([8]; versus control) | total area of SIV (tumor angiogenesis) ([8]; versus control) | tube formation of HUVECs [9] | quantity of paxillin (focal adhesions) [10] | stress fibers (F-actin) [10] | invasive capability (FITC-gelatin degradation) [11] | wound-healing rate ([12]; 2 μM, versus control) | wound-healing rate ([12]; 4 μM) | apoptotic cells (TUNEL) [13] | endogenous DSBs (olive tail moment, comet assay) [14] | percentage of γH2AX focal positive cells ([14]; 24 h)
1 | [Ru(bpy)2(DPPN)](ClO4)2 [Ru(bpy)2BnDPPZ] | −1.65 | > 100 µM | > 100 µM | 23 ± 1.1 µM | > 100 µM | 32.5 ± 1.6 µM |  |  |  |  |  |  |  |  |  |  |  |  | 
2 | [Ru(bpy)2DPPZ](ClO4)2 | −1.87 | > 100 µM | > 100 µM | > 100 µM | > 100 µM | > 100 µM |  |  |  |  |  |  |  |  |  |  |  |  | 
3 | [Ru(bpy)2(7-CH3-DPPZ)](ClO4)2 [Ru(bpy)2MDPPZ] | −2.17 | > 100 µM | > 100 µM | > 100 µM | 9.7 ± 6.1 µM | 93.3 ± 4.1 µM |  |  |  |  |  |  |  |  |  |  |  |  | 
4 | N.N.[Cl][Pt][Cl] [Cis-platin, cisplatin, reference compound] |  | 7.1 ± 0.5 µM | 20.9 ± 1.9 µM | 15.5 ± 0.4 µM | 86.6 ± 5.9 µM | 21.1 ± 0.2 µM |  |  |  |  |  |  |  |  |  |  |  |  | 
5 | [Ru(bpy)2(7-BEDPPZ)](ClO4)2 [Ru(bpy)2BEDPPZ] | −0.87 | 47.2 ± 2.6 µM | ~17.2 µM and 17.2 µM | 97.5 ± 4.4 µM | 74.9 ± 3.5 µM | 20 ± 0.7 µM | more effectively inhibited ISV formation than PTK787 | scarce MDA-MB-231 cells were found in the blood vessel | notably reduced | obviously less than that in the control group | inhibited notably | decreased quantity of paxillins | inhibited | markedly suppressed | less than half of the control group | further decreased | many apoptotic cells were observed | extremely increased | obviously increased

From PMC6297906 (Computational and Structural Biotechnology Journal, 2018)
